Test results reported in ChEMBL document CHEMBL4364248, “Discovery of 1,2,4-oxadiazole-Containing hydroxamic acid derivatives as histone deacetylase inhibitors potential application in cancer therapy” (Eur J Med Chem, 2019).

Key:
SK-OV-3 = test: Antiproliferative activity against human SKOV3 cells after 72 hrs by MTT assay; type: functional, cell-based; conditions: SK-OV-3, 72 h
[1] = target: T1, Protein deacetylase HDAC6 (Homo sapiens) (UniProt Q9UBN7); test: Inhibition of HDAC6 in human MM1S cells assessed as increase in alpha tubulin acetylation after 6 hrs by Western blot analysis; type: cell-based
T1 sequence (whole entry): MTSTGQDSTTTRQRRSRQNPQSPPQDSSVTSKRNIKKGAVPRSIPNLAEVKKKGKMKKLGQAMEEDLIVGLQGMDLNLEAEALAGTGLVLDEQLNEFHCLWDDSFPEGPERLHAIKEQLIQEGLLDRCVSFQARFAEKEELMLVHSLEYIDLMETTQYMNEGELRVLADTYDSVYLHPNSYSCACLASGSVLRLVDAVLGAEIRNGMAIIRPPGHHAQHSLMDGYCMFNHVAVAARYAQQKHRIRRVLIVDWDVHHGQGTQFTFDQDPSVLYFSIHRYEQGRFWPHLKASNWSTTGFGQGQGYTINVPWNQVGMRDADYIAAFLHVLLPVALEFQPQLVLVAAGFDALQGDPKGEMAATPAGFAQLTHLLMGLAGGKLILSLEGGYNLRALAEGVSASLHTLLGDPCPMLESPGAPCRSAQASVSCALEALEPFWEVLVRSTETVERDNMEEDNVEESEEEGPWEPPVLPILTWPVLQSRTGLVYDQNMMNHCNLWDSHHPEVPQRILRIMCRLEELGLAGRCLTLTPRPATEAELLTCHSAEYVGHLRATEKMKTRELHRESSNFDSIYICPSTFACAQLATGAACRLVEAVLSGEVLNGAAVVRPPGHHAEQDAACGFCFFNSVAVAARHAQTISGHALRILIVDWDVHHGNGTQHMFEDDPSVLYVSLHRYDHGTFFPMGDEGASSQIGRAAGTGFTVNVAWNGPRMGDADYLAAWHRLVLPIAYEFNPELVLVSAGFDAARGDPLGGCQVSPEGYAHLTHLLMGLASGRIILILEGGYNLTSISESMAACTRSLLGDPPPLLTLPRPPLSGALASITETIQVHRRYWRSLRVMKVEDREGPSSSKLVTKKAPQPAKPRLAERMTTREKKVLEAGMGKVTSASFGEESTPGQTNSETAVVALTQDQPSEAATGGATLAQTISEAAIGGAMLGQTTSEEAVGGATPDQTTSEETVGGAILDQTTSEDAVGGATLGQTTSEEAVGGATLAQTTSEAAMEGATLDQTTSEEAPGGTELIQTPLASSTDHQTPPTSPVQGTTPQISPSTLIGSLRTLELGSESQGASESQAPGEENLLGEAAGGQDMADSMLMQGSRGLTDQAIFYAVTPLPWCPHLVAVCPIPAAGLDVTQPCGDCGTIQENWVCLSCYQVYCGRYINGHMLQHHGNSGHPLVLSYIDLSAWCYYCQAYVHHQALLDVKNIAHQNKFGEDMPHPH

[2] = Clearance in Sprague-Dawley rat at 5 mg/kg, po measured upto 24 hrs by LC-MS/MS analysis; type: ADME, organism-based; conditions: in vivo
Method in brief: (§1)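 SD rats (200-250 g), six per time point, given 5 mg/kg as a tail-vein bolus or orally. Blood was taken by cardiac puncture before dosing and at 5, 15, 30, 45 min and 1, 2, 4, 6, 8, 10, 12 and 24 h. Plasma was spun at 4000 g for 15 min at 4 °C and stored at -80 °C. Analysis was LC-MS/MS with multiple-reaction monitoring, followed by noncompartmental analysis.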

A2780S = test: Antiproliferative activity against human A2780S cells after 72 hrs by MTT assay; type: functional, cell-based
Ramos = test: Antiproliferative activity against human Ramos cells after 72 hrs by MTT assay; type: functional, cell-based
[3] = Cmax in Sprague-Dawley rat at 5 mg/kg, po measured upto 24 hrs by LC-MS/MS analysis; type: ADME, organism-based; design: dose 5 mg/kg, route oral; conditions: in vivo; method in brief: as §1
JeKo-1 [4] = test: Cell cycle arrest in human JeKo1 cells assessed as accumulation at G2/M phase at 100 nM after 24 hrs by propidium iodide staining based flow cytometric analysis (reference value: 10.71 %); type: functional
JeKo-1 [5] = test: Cell cycle arrest in human JeKo1 cells assessed as accumulation at G2/M phase at 1000 nM after 24 hrs by propidium iodide staining based flow cytometric analysis (reference value: 10.71 %); type: functional
JeKo-1 [6] = test: Induction of cell cycle arrest in human JeKo1 cells assessed as accumulation at G1 phase after 24 hrs by propidium iodide staining-based flow cytometric method; type: functional
JeKo-1 [7] = test: Induction of apoptosis in human JeKo1 cells assessed as necrotic cells at 10 nM after 48 hrs by annexin V-FITC/propidium iodide staining-based flow cytometric method (reference value: 2.03 %); type: functional
Method in brief: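 Jeko-1 cells were grown in RPMI-1640 with 10% FBS at 37 °C under 5% CO2. They were exposed to 0, 10, 100 or 1000 nM for 48 h, then apoptosis induction was analysed.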

Histone deacetylase 11 = Histone deacetylase 11 (Homo sapiens, UniProt Q96DB2); test: Inhibition of recombinant full length human HDAC11 expressed in baculovirus infected Sf9 cells using Ac-peptide-AMC as substrate after 1 hr by fluorescence assay
Histone deacetylase 11, sequence (Q96DB2 whole entry): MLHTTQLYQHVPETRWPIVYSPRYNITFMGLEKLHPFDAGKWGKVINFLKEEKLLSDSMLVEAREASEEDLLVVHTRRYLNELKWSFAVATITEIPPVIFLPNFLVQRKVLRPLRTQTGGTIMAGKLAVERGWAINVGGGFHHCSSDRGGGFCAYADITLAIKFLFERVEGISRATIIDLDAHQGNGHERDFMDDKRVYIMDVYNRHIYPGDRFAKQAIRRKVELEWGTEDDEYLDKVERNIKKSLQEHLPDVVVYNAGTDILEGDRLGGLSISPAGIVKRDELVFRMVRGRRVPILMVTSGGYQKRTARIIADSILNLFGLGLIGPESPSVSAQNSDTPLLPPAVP

JeKo-1 [8] = test: Cell cycle arrest in human JeKo1 cells assessed as accumulation at S phase at 1000 nM after 24 hrs by propidium iodide staining based flow cytometric analysis (reference value: 26.13 %); type: functional
Daudi = test: Antitumour activity against human Daudi cells xenografted in NOD/SCID mouse assessed as reduction in tumour growth at 20 mg/kg, po treated on day 1,3 and 5 per week and measured for every 2 days; type: functional; conditions: read-out: TGI
Method in brief: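 Daudi cells (107 in 100 µL serum-free RPMI 1640) were injected s.c. into the right flank of 5–6 week female NOD/SCID mice. At 100–200 mm3, mice were randomized six per group. Dosing was 10 mg/kg i.v. or 20 mg/kg p.o. in 8% HP-β-CD on days 1, 3 and 5 each week. Tumors were measured by caliper every 2 days, with TV = length × width² × 0.5.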

[9] = target: T1, Protein deacetylase HDAC6 (Homo sapiens); test: Inhibition of recombinant full length HDAC6 (unknown origin) using Ac-peptide-AMC as substrate at 100 nM after 1 hr by fluorescence assay relative to control
Method in brief: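 Full-length recombinant HDAC1 or HDAC6 was incubated with compound, trypsin and Ac-peptide-AMC substrate for 1 h at room temperature. Fluorescence was read at ex 355/em 460 nm. Inhibition was calculated against the DMSO vehicle control.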

[10] = target: Histone deacetylase 1/2/3 (Homo sapiens) (UniProt Q13547+O15379+Q92769); test: Inhibition of HDAC1/2/3 in human MM1S cells assessed as increase in H3 acetylation after 6 hrs by Western blot analysis; type: cell-based
MM1.S = test: Antiproliferative activity against human MM1S cells after 72 hrs by MTT assay; type: functional, cell-based

IC50 (SK-OV-3): 20.5 nM
inhibition [1]: Dose-dependent effect
CL/F [2]: 372 mL/min/kg
IC50 (A2780S): 40 nM
IC50 (Ramos): 17.8 nM
Cmax [3]: 241 ng/mL
IC50 (Histone deacetylase 11): > 10000 nM
inhibition [9]: 71%
inhibition [10]: Dose-dependent effect
IC50 (MM1.S): 9.8 nM
SMILES: Cc1ccc(CN2CCC(c3noc(CN(C)c4ncc(C(=O)NO)cn4)n3)CC2)cc1
Activity (JeKo-1 [4]): 10.77%
Activity (JeKo-1 [5]): 4.32%
Activity (JeKo-1 [6]): Dose-dependent effect
Activity (JeKo-1 [7]): 0.39%
Activity (JeKo-1 [8]): 12.82%
inhibition in vivo at 20 mg/kg (Daudi): 53.8%
